Screening data (PubChem)
In the library only some 2.1% were active in any assay of this set; here they are far more common.
Runt-CBFb FRET – Runt domain-CBFb interaction inhibition; Q01196+Q13951; Cerulean-Runt/Venus-CBFb FRET ratio 530/480, 1 h; inhibition, % at 20 µM; 220,000 tested, 0.46% active; AID 1496;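 active = inhibition over about 50% at 20 µM in the single-dose screen, limit read from the data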
Target sequence (Q01196 whole entry, looked up, the tested form may be a part): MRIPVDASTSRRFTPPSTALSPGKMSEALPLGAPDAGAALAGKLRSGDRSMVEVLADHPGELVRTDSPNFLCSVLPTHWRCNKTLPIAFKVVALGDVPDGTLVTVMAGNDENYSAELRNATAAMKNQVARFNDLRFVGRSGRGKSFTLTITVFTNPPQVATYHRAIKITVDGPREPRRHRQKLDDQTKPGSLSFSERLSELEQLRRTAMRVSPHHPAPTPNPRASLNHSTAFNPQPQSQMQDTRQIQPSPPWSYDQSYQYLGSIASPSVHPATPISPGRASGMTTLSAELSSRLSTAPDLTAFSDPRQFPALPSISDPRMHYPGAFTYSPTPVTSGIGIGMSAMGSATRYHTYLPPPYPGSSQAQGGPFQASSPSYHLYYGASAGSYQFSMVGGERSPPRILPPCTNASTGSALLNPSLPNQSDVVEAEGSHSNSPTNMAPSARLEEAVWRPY
Target sequence (Q13951 whole entry, looked up, the tested form may be a part): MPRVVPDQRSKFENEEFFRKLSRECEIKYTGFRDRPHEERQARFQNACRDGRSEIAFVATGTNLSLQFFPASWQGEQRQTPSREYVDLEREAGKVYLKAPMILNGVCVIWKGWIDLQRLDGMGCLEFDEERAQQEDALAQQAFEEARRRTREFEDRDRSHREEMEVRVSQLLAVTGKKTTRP
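test system = Cerulean-Runt domain fusion protein, energy donor | probe or stimulus = Venus-CBFb binding partner, 100 nM | incubation = two 1 h room-temperature incubations shielded from light | detection = fluorescence energy transfer, 422 nm excitation, 530/480 nm emission | measure = loss of energy transfer signal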
Runt-SMMHC FRET – blocks binding of human RUNX1 Runt domain to CBFb-SMMHC; Q01196+Q13951; Cerulean-Runt/Venus-CBFb-SMMHC FRET ratio 530/480, 1 h; inhibition, % at 20 µM; 220,000 tested, 0.74% active;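 active = mean inhibition across duplicate retests at 20 µM reaching about 50%, limit read from the data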;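 also: inhibitors lower the FRET ratio by blocking Runt binding to CBFb-SMMHC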
RanGTP-Impb inh – inhibitors of RanGTP-importin-beta interaction, primary screen, biochemical, FRET, CFP-Ran, YFP-importin-beta, homogeneous. cell-free CFP-Ran/YFP-importin-beta FRET ratio. inhibition, % (no concentration beside the values). 300,000 tested, 1.1% active. AID 2216;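 active = more than half of the replicate wells show a fall in the fluorescence ratio signal beyond about 16%, limit read from the data, passing the limit was not always enough; inconclusive = exactly half of the replicate wells pass the set limit; inactive = fewer than half of replicates pass the limit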
FAS TE block – FAS thioesterase (human) inhibition. recombinant FAS-TE, OMFH fluorogenic substrate, fluorescence endpoint. inhibition, % at 15 µM. 360,000 tested, 0.67% active. AID 602261;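 active = compounds whose normalised, plate-corrected inhibition of enzyme fluorescence in the single-dose primary screen is 50% or more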
Calpain2 inh – inhibitors of pig calpain II | purified calpain II, fluorogenic peptide substrate, 30 min | inhibition, % at 16 µM | 220,000 tested, 0.37% active | AID 1236;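 active = inhibition above about 50%, limit read from the data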
FAS-TE inh conf – confirmation of human fatty acid synthase thioesterase inhibitors; shares compounds with FAS TE block; recombinant FAS-TE, OMFH fluorogenic substrate, fluorescence; inhibition, % at 15 µM; 2,300 tested, 45% active; AID 624325;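 active = compounds inhibiting the enzyme by at least 50% at 15 µM in any one of the replicates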
Each line names hits and unclear results; the compound was inactive in the other large screens (follow-up assays come after a bar, where shown).

Fc1cccc(-c2cc3nc4c(c(N5CCC6(CC5)OCCO6)n3n2)CCCC4)c1	FAS TE block 54.9 | FAS-TE inh conf inactive
Cc1ccc(C2NC(=O)c3ccccc3N2)s1 (stereo unspecified)	none
Cc1c(OCC(=O)NC(Cc2ccc(Cl)cc2)C(=O)O)ccc2c(-c3ccccc3)cc(=O)oc12 (stereo unspecified)	RanGTP-Impb inh inconclusive, FAS TE block 55 (no result: Runt-CBFb FRET, Runt-SMMHC FRET, Calpain2 inh) | FAS-TE inh conf 62
Cc1cccc(OCC(=O)NCC(C)(C)N2CCOCC2)c1	none (no result: Runt-CBFb FRET, Runt-SMMHC FRET, RanGTP-Impb inh, Calpain2 inh)
C[C@H](CO)N1C[C@H](C)[C@@H](CN(C)C(=O)NC2CCCCC2)Oc2c(NC(=O)Nc3ccccc3)cccc2C1=O	FAS TE block 66 (no result: Runt-CBFb FRET, Runt-SMMHC FRET, RanGTP-Impb inh, Calpain2 inh) | FAS-TE inh conf 77
CCC(C)NC(=O)C1CCC(=O)N1CCc1ccccc1 (stereo unspecified)	none (no result: Runt-CBFb FRET, Runt-SMMHC FRET, Calpain2 inh)
CCN(CC)CCCN1C(=O)C(O)=C(C(=O)c2ccc(C)o2)C1c1ccc(C)o1 (stereo unspecified)	none
O=C(NC(Nc1ncc(S(=O)(=O)c2ccc([N+](=O)[O-])cc2)s1)(C(F)(F)F)C(F)(F)F)c1ccc(Cl)cc1	FAS TE block 60.7 | FAS-TE inh conf 43.6
Cc1cc(C)nc(SCCC(=O)N(C)C)n1	none
O=C(c1ccoc1)N1CCC2(CC1)Oc1ccc(F)cc1C(=O)C21CC(c2ccc(Cl)cc2)=NO1 (stereo unspecified)	FAS TE block 74 | FAS-TE inh conf inactive
CCc1ccccc1NC(=O)/C(C#N)=C/c1ccc(Sc2ccccc2)o1	none
Cc1ccc(Cn2c(SCC(=O)N3CC(=O)Nc4ccccc43)nc3ccccc3c2=O)cc1	FAS TE block 53 | FAS-TE inh conf inactive
CC(OC(=O)c1cccc(S(=O)(=O)N2CCN(C)CC2)c1)C(=O)Nc1ccc(C(N)=O)cc1 (stereo unspecified)	none (no result: Runt-CBFb FRET, Runt-SMMHC FRET, RanGTP-Impb inh, Calpain2 inh)
Cc1ccc(O)c(N=Nc2ccc(S(=O)(=O)N3CCOCC3)cc2)c1	none
O=C(/C=C/c1cc([N+](=O)[O-])ccc1OC(F)F)Nc1cccc2ccccc12	RanGTP-Impb inh inconclusive, FAS TE block 62.8 | FAS-TE inh conf 48.4
COc1ccccc1NC(=O)/C=C/c1cc([N+](=O)[O-])ccc1OC(F)F	none
O=C1CN(C(=O)CSc2nc3cc(Cl)ccc3c(=O)n2Cc2ccccc2)c2ccccc2N1	FAS TE block 76 | FAS-TE inh conf inactive
CCOCc1nnc(NC(=O)c2cc(C(=O)OC)cc([N+](=O)[O-])c2)s1	none
CCCCc1cc(=O)oc2cc(OCC(=O)N(CC)CC)c(Cl)cc12	none
O=C(NCCc1ccccc1)C(c1cccs1)N(C(=O)CCl)c1ccc(Cl)cc1 (stereo unspecified)	FAS TE block 55.7 | FAS-TE inh conf 54.3
Cc1[nH][nH]c(=O)c1C(c1ccc(-c2cccc(C(=O)O)c2)o1)c1c(C)[nH][nH]c1=O	none
CCCCCn1c(=N)c(S(=O)(=O)c2ccc(Br)cc2)cc2c(=O)n3cccc(C)c3nc21	RanGTP-Impb inh inconclusive (no result: Runt-CBFb FRET, Runt-SMMHC FRET, Calpain2 inh)
CCOc1ccc2nc(Cl)c(C3CC(c4ccco4)=NN3S(=O)(=O)c3ccccc3)cc2c1 (stereo unspecified)	FAS TE block 52.9 | FAS-TE inh conf inactive
COc1ccccc1/C=C(\NC(=O)c1ccc(OC)c(OC)c1)C(=O)Nc1ccc([N+](=O)[O-])cc1	FAS TE block 85.5 | FAS-TE inh conf inactive
Cc1cccn2c(=O)c3cc(C#N)c(=NC(=O)c4cccs4)n(CCCOC(C)C)c3nc12	Runt-CBFb FRET 78.8, Runt-SMMHC FRET 88.1, RanGTP-Impb inh 81.0, FAS TE block 52.0 | FAS-TE inh conf inactive
CCOC(=O)c1cc2c(=O)n3cccc(C)c3nc2n(CCCOC)c1=NC(=O)c1cccnc1	Runt-CBFb FRET 110.4, RanGTP-Impb inh 128.6, FAS TE block 53.8 | FAS-TE inh conf inactive
CCNC(=O)C1CN(S(=O)(=O)c2ccccc2)CCN1S(=O)(=O)c1ccccc1 (stereo unspecified)	none
C[C@H](N=C1NS(=O)(=O)c2ccccc21)C(=O)OCc1cc([N+](=O)[O-])cc2c1OCOC2	none
NC(=O)NC(=O)COC(=O)c1cccc(S(=O)(=O)N2CCCCCC2)c1	none
CCn1cc(C(=O)NCCCOC)c(=O)c2cc(S(=O)(=O)N3CCC(C)CC3)ccc21	none (no result: Runt-CBFb FRET, Runt-SMMHC FRET, Calpain2 inh)
